Measurements pooled from the literature.
Protocols differ between the studies behind these lines.
NTRK2: BDNF/NT-3 growth factors receptor (NTRK2, Homo sapiens, UniProt Q16620)
PTGS1: Prostaglandin G/H synthase 1 (PTGS1, Ovis aries, UniProt P05979)
PTPN11: Tyrosine-protein phosphatase non-receptor type 11 (PTPN11, Homo sapiens, UniProt Q06124)
BCHE: Cholinesterase (BCHE, Equus caballus, UniProt P81908)
SIRT3: NAD-dependent protein deacetylase sirtuin-3, mitochondrial (SIRT3, Homo sapiens, UniProt Q9NTG7)
DRD1: D(1A) dopamine receptor (DRD1, Homo sapiens, UniProt P21728)

For N#CC1(c2ccc(NC(=O)c3cccnc3NCc3ccncc3)cc2)CCCC1, the IC50 was 0.21 µM (Mitogen-activated protein kinase kinase kinase 20 (MAP3K20, Homo sapiens, UniProt Q9NYL2); enzyme activity, inhibitor, mass spectrometry).
O=C1Nc2ccccc2/C1=C1/Nc2ccccc2/C1=N\O has an IC50 of 1 µM (Ribosomal protein S6 kinase alpha-3, N-terminal kinase domain (RPS6KA3, Homo sapiens, UniProt P51812); enzyme activity, inhibitor, FP).
With CC(=O)N1C[C@@H](CCN2CCC(c3c[nH]c4ccccc34)CC2)c2ccccc21 the IC50 was 0.182 µM (Sodium-dependent serotonin transporter (SLC6A4, Homo sapiens, UniProt P31645); ligand displacement, radioligand; cell membranes).
Cc1cc(Nc2cc(CN3CCOCC3)c3nc(C)c(Cc4ccc(Cl)cc4F)n3n2)n[nH]1 gave an IC50 of 0.095 µM (NTRK2; enzyme activity, inhibitor, TR-FRET).
For Cc1cccc2nc(-c3ccc(S(C)(=O)=O)cc3)c(Nc3ccccc3)n12, the IC50 was 24.6 µM (PTGS1; enzyme activity, inhibitor, fluorescence).
With O=C(O)C(=O)CC(=O)c1cccc(N(Cc2ccccc2)Cc2ccccc2)c1 the IC50 was 85 µM (PTPN11; enzyme activity, inhibitor, absorbance; pH 7).
With COc1ccc2c(c1OCc1ccc(OC(F)(F)F)cc1)C[C@@H](C(=O)O)N(c1nc3ccc(F)cc3o1)C2 the IC50 was 0.159 µM (Type-2 angiotensin II receptor (AGTR2, Homo sapiens, UniProt P50052); cell-free assay, TR-FRET).
With CC1=C[C@@]2(C[C@H](C)[C@H]3CC=C(CO)C(=O)[C@@H]3O2)OC1=O the IC50 was 48.2 µM (PTPN11; enzyme activity, inhibitor).
For FC(F)(F)c1ccc(CN2CCN(c3nccc(NCc4ccccc4)n3)CC2)cc1, the IC50 was over 100 µM (BCHE; enzyme activity, inhibitor).
For CCc1cc(/C(C)=N/OCc2ccc(C3CCCCC3)c(C(F)(F)F)c2)ccc1CN1CC(C(=O)O)C1, the IC50 was over 0.6 µM (Cytochrome P450 2B6 (CYP2B6, Homo sapiens, UniProt P20813); enzyme activity, inhibitor; human, liver microsomes; 20 min).
Cc1cc(-c2ccc(NC(=O)[C@H](CCCCNC(=O)CCN3C(=O)CC(SCC(=O)N[C@H](Cc4ccccc4)C(=O)N[C@H]4CSSC[C@@H](C(=O)N[C@H](C(=O)O)[C@@H](C)O)NC(=O)[C@H]([C@@H](C)O)NC(=O)[C@H](CCCCN)NC(=O)[C@@H](Cc5c[nH]c6ccccc56)NC(=O)[C@H](Cc5ccc(O)cc5)NC4=O)C3=O)NC(=O)CN3CCN(CC(=O)O)CCN(CC(=O)O)CCN(CC(=O)O)CC3)c(C)c2)ccc1N=Nc1ccc2c(S(=O)(=O)O)cc(S(=O)(=O)O)c(N)c2c1O (stereo partly shown) gave an IC50 of 0.00916 µM (Somatostatin receptor type 2 (Rattus norvegicus, UniProt P30680); ligand displacement).
For C=C(NC(=O)[C@H](CCCCNC(=S)CCCCCCCCCCCCC)NS(C)(=O)=O)C(=O)N[C@@H](CCCNC(=N)N)C(N)=O, the IC50 was 3.7 µM (SIRT3; enzyme activity, inhibitor).
For CSc1ccc(/C=C2/C(C)=C(CC(=O)O)c3cc(F)ccc32)cc1, the IC50 was over 100 µM (cGMP-inhibited 3',5'-cyclic phosphodiesterase 3B (PDE3B, Homo sapiens, UniProt Q13370); enzyme activity, inhibitor).
The IC50 of CCCCCCCCCCCCNC(=S)NCCCC[C@H](NS(C)(=O)=O)C(=O)N[C@H](C)C(=O)N[C@@H](CCCNC(=N)N)C(=O)N1CCOCC1 is reported as 55 µM (SIRT3; enzyme activity, inhibitor).
The IC50 of CS(=O)(=O)c1ccc(-c2nc3ccccn3c2Nc2ccccc2)cc1 is reported as 18.1 µM (PTGS1; enzyme activity, inhibitor, fluorescence).
CC1Cc2ccccc2N1C(=O)NCCCCN(C)[C@@H]1Cc2cccc3[nH]c(=O)n(c23)C1 (mixture of isomers) gave an IC50 of over 10 µM (DRD1; ligand displacement, radioligand).
The IC50 of OCCN1CCN(c2nccc(NCc3ccccc3)n2)CC1 is reported as over 100 µM (BCHE; enzyme activity, inhibitor).
CC[C@@H](C(=O)Nc1ccc(C(N)=O)c(F)c1)n1cc(OC)c(-c2cc(Cl)ccc2-n2cc(C(F)(F)F)nn2)cc1=O has an IC50 of 1.9 µM (Coagulation factor VII (F7, Homo sapiens, UniProt P08709); enzyme activity, inhibitor).
With O=C(NCCc1ccc(OP(=O)(O)O)c(OP(=O)(O)O)c1)OCC1c2ccccc2-c2ccccc21 the IC50 was 32.4 µM (Signal transducer and activator of transcription 5A, SH2 (Homo sapiens, UniProt P42229); ligand displacement, FP).
With Cc1ccc(NC(=O)c2ccc(C)c(C(F)(F)F)c2)cc1C#Cc1nn(C2CCC(O)CC2)c2ncnc(N)c12 (stereo not shown) the IC50 was 0.899 µM (NTRK2; enzyme activity, inhibitor, radiometric).
The IC50 of CN(CCCCNC(=O)c1cc2ccccc2[nH]1)[C@@H]1Cc2cccc3[nH]c(=O)n(c23)C1 is reported as over 9.2 µM (DRD1; ligand displacement, radioligand).
The IC50 of CCN(CC)c1ccc(C=O)cc1 is reported as 15.1 µM (Aldehyde dehydrogenase, dimeric NADP-preferring (ALDH3A1, Homo sapiens, UniProt P30838); enzyme activity, inhibitor, absorbance).
The IC50 of N[C@@H](Cc1ccccc1)C(=O)N[C@@H](CC(=O)O)C(=O)N[C@@H](Cc1ccccc1)C(=O)O is reported as 97.9 µM (PTPN11; enzyme activity, inhibitor, absorbance; pH 7.4).
The IC50 of CC(C)(C)n1nc(-c2cnc3cc(OC4CC4)ccc3c2)c(C(N)=O)c1N is reported as over 10 µM (Calcium/calmodulin-dependent protein kinase type 1D (CAMK1D, Homo sapiens, UniProt Q8IU85); cell-free assay).
O=[N+]([O-])c1ccc(NC(=S)N2CCc3ccccc3C2)c(Cl)c1 has an IC50 of 25.5 µM (Urease (Canavalia ensiformis, UniProt P07374); enzyme activity, inhibitor, absorbance).
CC1=C[C@@]2(C[C@H](C)[C@H]3CC=C(C)[C@@H](O[C@@H]4O[C@H](CO)[C@@H](O)[C@H](O)[C@H]4O)[C@@H]3O2)OC1=O gave an IC50 of 90.5 µM (PTPN11; enzyme activity, inhibitor).
The IC50 of O=Cc1ccc2[nH]ncc2c1 is reported as about 350 µM (Ribosomal protein S6 kinase alpha-3 (RPS6KA3, Homo sapiens, UniProt P51812); enzyme activity, inhibitor).
Cc1c(Br)cc(NC(=O)NS(=O)(=O)O)cc1Br gave an IC50 of over 10 µM (Tyrosine-protein phosphatase non-receptor type 9 (PTPN9, Homo sapiens, UniProt P43378); enzyme activity, inhibitor, absorbance).
For CN(C)CC#Cc1ccc2[nH]c3c(c2c1)-c1nc(N)ncc1CCC3, the IC50 was over 10 µM (Dual specificity mitogen-activated protein kinase kinase 2 (MAP2K2, Homo sapiens, UniProt P36507); enzyme activity, inhibitor, radiometric).
For O=S1(=O)CCN(c2nccc(NCc3ccccc3)n2)CC1, the IC50 was over 100 µM (BCHE; enzyme activity, inhibitor).
CCCC[C@H](NC(=O)[C@H](C)c1c(C)[nH]c2ccc(O)cc12)c1ncc(-c2cc3ccccc3nc2OC)[nH]1 has an IC50 of 2.69 µM (Prostaglandin E2 receptor EP1 subtype (PTGER1, Homo sapiens, UniProt P34995); enzyme activity).
For Oc1cc2c(cc1OCC(F)F)CCN1Cc3c(c(Br)cc(O)c3OCC(F)F)C[C@@H]21, the IC50 was 0.23 µM (DRD1; cAMP, antagonist, TR-FRET).
For CN1CCN(c2ccc(Nc3ncc4cc(C#N)c(=O)n(C5CCCC5)c4n3)cc2)CC1, the IC50 was 0.477 µM (Mitogen-activated protein kinase kinase kinase 9 (MAP3K9, Homo sapiens, UniProt P80192); enzyme activity, inhibitor).
[O-][S+]1CCN(c2nccc(NCc3ccccc3)n2)CC1 gave an IC50 of over 100 µM (BCHE; enzyme activity, inhibitor).
